The record followed here is ChEMBL document CHEMBL1124335, “5-Isoquinolinesulfonamide derivatives. 1. Synthesis and vasodilatory activity of N-(2-guanidinoethyl)-5-isoquinolinesulfonamide derivatives” (1989).

Molecules are shown by their SMILES.

The first assay relates to Canis familiaris. In words: Increasing effect on femoral blood flow (FBF) in femoral artery of anesthetized dogs. It is filed as functional, Canis lupus familiaris.
Settings: not given
An outline of the steps:
(§1)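 Anesthetized dogs, trachea intubated and ventilated at 12-16 cycles/min, with tidal volume set to hold arterial pH, pCO2 and pO2 within physiological limits. Body temperature kept at 37-38 °C. Drug given locally intra-arterially into the femoral artery, at least three doses per compound. Trapidil 100 μg was given before and after as reference. Femoral blood flow increase read from at least three dose-response curves. Expressed as equieffective dose ratio versus trapidil (mg/mg).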
In the case of `CN(CCNS(=O)(=O)c1cccc2cnccc12)C(=N)N.Cl`, the “Equieffective dose ratio vs trapidil for femoral blood flow increase” value is on record as 1.1.

For `Cl.O=S(=O)(NCCNC1=NCCN1)c1cccc2cnccc12`, the “Equieffective dose ratio vs trapidil for femoral blood flow increase” value was found to be 24.

On to `Cl.O=S(=O)(NCCN=C(Nc1ccccc1)Nc1ccccc1)c1cccc2cnccc12`, for which the “Equieffective dose ratio vs trapidil for femoral blood flow increase” value is on record as above 50.

Consider `C/N=C(\NC)NCCNS(=O)(=O)c1cccc2cnccc12.Cl`, for which the “Equieffective dose ratio vs trapidil for femoral blood flow increase” value is listed as above 50.

Turning to `Cl.N=C(N)NCCNS(=O)(=O)c1cccc2cnccc12`, the “Equieffective dose ratio vs trapidil for femoral blood flow increase” value came out at 1.7.

As to `Cl.N/C(=N\CCNS(=O)(=O)c1cccc2cnccc12)N[N+](=O)[O-]`, the “Equieffective dose ratio vs trapidil for femoral blood flow increase” value is on record as above 10.

As to `Cl.N=C(N)N1CCCN(S(=O)(=O)c2cccc3cnccc23)CC1`, the “Equieffective dose ratio vs trapidil for femoral blood flow increase” value is listed as 0.19.

For `Cl.N=C(N)NCCCCNS(=O)(=O)c1cccc2cnccc12`, the “Equieffective dose ratio vs trapidil for femoral blood flow increase” value was 16.

For `CC1CN(S(=O)(=O)c2cccc3cnccc23)C(C)CN1C(=N)N.Cl` (stereo not drawn), the “Equieffective dose ratio vs trapidil for femoral blood flow increase” value came to 1.6.

As for `COc1ccc([C@@H]2Sc3ccccc3N(CCN(C)C)C(=O)[C@@H]2OC(C)=O)cc1.Cl` [DILTIAZEM HYDROCHLORIDE], the “Equieffective dose ratio vs trapidil for femoral blood flow increase” value is recorded as 0.21.

On to `Cl.N=C(N)N1CCN(S(=O)(=O)c2cccc3cnccc23)CC1`, for which the “Equieffective dose ratio vs trapidil for femoral blood flow increase” value is given as 0.62.

Regarding `Cl.N=C(N)NCCCCCCNS(=O)(=O)c1cccc2cnccc12`, the “Equieffective dose ratio vs trapidil for femoral blood flow increase” value is given as 3.8.

For `Cl.N#CNC(=N)NCCNS(=O)(=O)c1cccc2cnccc12`, the “Equieffective dose ratio vs trapidil for femoral blood flow increase” value was above 50.

Consider `Cl.N=C(N)NCCCNS(=O)(=O)c1cccc2cnccc12`, for which the “Equieffective dose ratio vs trapidil for femoral blood flow increase” value was 4.3.

As to `Cl.O=S(=O)(NCCNc1ncccn1)c1cccc2cnccc12`, the “Equieffective dose ratio vs trapidil for femoral blood flow increase” value is listed as above 30.

For `CN(CCN=C(N)N)S(=O)(=O)c1cccc2cnccc12.Cl`, the “Equieffective dose ratio vs trapidil for femoral blood flow increase” value was 1.8.

The next assay relates to Canis familiaris. In words: Compound was evaluated for increasing effect on femoral blood flow (FBF) in femoral artery of anesthetized dogs, compared to Trapidil; No detectable vasodilation. It is filed as functional, organism-based. Conditions: Canis lupus familiaris. In a few lines:
as §1
Consider `N=C(N)NNS(=O)(=O)c1cccc2cnccc12`, for which the FBF result is “No detectable vasodilation”.

The subject of a further assay is Canis familiaris. The experiment in a line: Compound was evaluated for increasing effect on femoral blood flow (FBF) in femoral artery of anesthetized dogs, compared to Trapidil; ND is no detectable vasodilation. Format: functional, organism-based. The note with it: Canis lupus familiaris. An outline of the steps:
as §1
On to `CNC(=N)NCCNS(=O)(=O)c1cccc2cnccc12`, for which the FBF result was “No detectable vasodilation”.
